Four molecules from ChEMBL document CHEMBL3352013, “The design and synthesis of potent and selective inhibitors of Trypanosoma brucei glycogen synthase kinase 3 for the treatment of human african trypanosomiasis” (J Med Chem, 2014) can be followed below.

Test [1] can be described thus: Inhibition of Trypanosoma brucei GSK3 using biotinylated GSP2 substrate by flashplate assay. A digest of the protocol:
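Radiometric Flashplate assay: 2.5 nM TbGSK3 short, 1 μM biotinylated GSP2, 1 μM ATP plus [γ-33P]-ATP. 10-point titration 30 μM to 0.3 nM final, 1% DMSO. IC50 averaged over two or more experiments; standard GW8510 used for reproducibility (MSR).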

Test [2] deals with Glycogen synthase kinase-3 (Homo sapiens, UniProt P49840+P49841). Kind of test: Inhibition of human GSK3 using biotinylated GSP2 substrate by flashplate assay. Type of test: protein assay.
The target in a further test is CDK2/Cyclin A2 (Homo sapiens, UniProt P24941). Kind of test: Inhibition of human CDK2/cyclin A using Biotin-C6-PKTPKKAKKL substrate. Format: protein-complex assay.
A short description of test [3]: Selectivity ratio, ratio of IC50 for human CDK2/cyclin A to IC50 for Trypanosoma brucei GSK3.
In test [4] the test system is Trypanosoma brucei brucei. Put plainly: Trypanocidal activity against bloodstream stage of Trypanosoma brucei brucei assessed as inhibition of proliferation after 72 hrs. Format: functional, organism-based. A digest of the protocol: (§1)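 Resazurin viability assay: 2 × 10³ cells/well (MRC5 in MEM + 10% FBS; bloodstream-form T. b. brucei in appropriate medium), compounds 50 μM to 0.5 nM, 37 °C, 5% CO₂ for 69 h, then resazurin 50 μM final for further 4 h; fluorescence read. Concentration giving 50% growth inhibition over 72 h; average of two or more experiments.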

The test system of a further test is MRC5. Kind of test: Cytotoxicity against human MRC5 cells assessed as growth inhibition after 72 hrs. Format: cell-based. Particulars: MRC5, 72 h. Summed up:
as §1

Test [5] has as its target Dual specificity mitogen-activated protein kinase kinase 1 (Homo sapiens) (UniProt Q02750). Kind of test: Inhibition of MKK1 (unknown origin) assessed as residual enzyme activity at 10 uM.
The target in test [6] is Mitogen-activated protein kinase 1 (Homo sapiens) (UniProt P28482). Put plainly: Inhibition of ERK2 (unknown origin) assessed as residual enzyme activity at 10 uM.
Test [7] has as its target Mitogen-activated protein kinase 8 (Homo sapiens) (UniProt P45983). Put plainly: Inhibition of JNK1 (unknown origin) assessed as residual enzyme activity at 10 uM.
For test [8], the target named is Mitogen-activated protein kinase 9 (Homo sapiens) (UniProt P45984). Put plainly: Inhibition of JNK2 (unknown origin) assessed as residual enzyme activity at 10 uM.
Test [9] addresses T1, Mitogen-activated protein kinase 15 (Homo sapiens) (UniProt Q8TD08).
T1 sequence (whole entry): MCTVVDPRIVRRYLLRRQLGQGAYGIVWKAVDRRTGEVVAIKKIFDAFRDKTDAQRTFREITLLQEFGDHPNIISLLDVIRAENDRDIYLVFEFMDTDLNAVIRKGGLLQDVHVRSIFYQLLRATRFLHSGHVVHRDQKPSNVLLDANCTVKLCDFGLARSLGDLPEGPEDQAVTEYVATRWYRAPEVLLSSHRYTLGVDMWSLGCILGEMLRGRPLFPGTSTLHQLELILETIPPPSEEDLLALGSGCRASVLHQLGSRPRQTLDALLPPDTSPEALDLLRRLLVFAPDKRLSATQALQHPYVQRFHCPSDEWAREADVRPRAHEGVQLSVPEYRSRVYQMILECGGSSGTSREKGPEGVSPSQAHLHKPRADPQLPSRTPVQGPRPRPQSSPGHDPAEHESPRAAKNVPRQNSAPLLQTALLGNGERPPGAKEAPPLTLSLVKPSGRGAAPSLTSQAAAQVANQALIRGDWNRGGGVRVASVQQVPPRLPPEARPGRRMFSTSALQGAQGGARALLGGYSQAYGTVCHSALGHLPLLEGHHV
Put plainly: Inhibition of ERK8 (unknown origin) assessed as residual enzyme activity at 10 uM.

In test [10] the target is MAP kinase-activated protein kinase 2 (Homo sapiens) (UniProt P49137). Kind of test: Inhibition of MAPKAP-K2 (unknown origin) assessed as residual enzyme activity at 10 uM.
Test [11] concerns the target Glycogen synthase kinase-3 beta (Homo sapiens) (UniProt P49841). Kind of test: Inhibition of GSK3b (unknown origin) assessed as residual enzyme activity at 10 uM.
In test [12] the target is Cyclin-dependent kinase 2 (Homo sapiens) (UniProt P24941). Put plainly: Inhibition of CDK2 (unknown origin) assessed as residual enzyme activity at 10 uM.
In test [13] the target is Maternal embryonic leucine zipper kinase (Homo sapiens) (UniProt Q14680). Kind of test: Inhibition of MELK (unknown origin) assessed as residual enzyme activity at 10 uM.
Test [14] deals with Dual specificity tyrosine-phosphorylation-regulated kinase 1A (Homo sapiens) (UniProt Q13627). Put plainly: Inhibition of DYRK1A (unknown origin) assessed as residual enzyme activity at 10 uM.
The target in test [15] is T2, Dual specificity tyrosine-phosphorylation-regulated kinase 2 (Homo sapiens) (UniProt Q92630).
T2 sequence (whole entry): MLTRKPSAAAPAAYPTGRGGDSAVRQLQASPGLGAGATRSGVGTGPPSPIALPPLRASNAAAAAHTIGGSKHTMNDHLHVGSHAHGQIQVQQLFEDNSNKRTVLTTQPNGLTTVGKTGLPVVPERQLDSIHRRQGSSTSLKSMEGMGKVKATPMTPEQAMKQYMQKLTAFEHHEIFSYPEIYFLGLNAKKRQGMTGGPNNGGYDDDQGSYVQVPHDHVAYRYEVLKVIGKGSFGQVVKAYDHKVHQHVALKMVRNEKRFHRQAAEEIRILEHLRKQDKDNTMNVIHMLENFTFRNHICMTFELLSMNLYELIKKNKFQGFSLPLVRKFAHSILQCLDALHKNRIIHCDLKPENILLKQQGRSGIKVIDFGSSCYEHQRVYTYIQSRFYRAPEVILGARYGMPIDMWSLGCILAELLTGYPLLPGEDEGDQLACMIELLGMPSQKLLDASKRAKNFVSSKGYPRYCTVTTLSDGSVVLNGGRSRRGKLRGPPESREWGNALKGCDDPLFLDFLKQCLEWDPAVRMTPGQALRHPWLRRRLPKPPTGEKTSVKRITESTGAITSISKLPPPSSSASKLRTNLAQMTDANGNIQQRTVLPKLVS
Put plainly: Inhibition of DYRK2 (unknown origin) assessed as residual enzyme activity at 10 uM.

Test [16] concerns the target T3, Dual specificity tyrosine-phosphorylation-regulated kinase 3 (Homo sapiens) (UniProt O43781).
T3 sequence (whole entry): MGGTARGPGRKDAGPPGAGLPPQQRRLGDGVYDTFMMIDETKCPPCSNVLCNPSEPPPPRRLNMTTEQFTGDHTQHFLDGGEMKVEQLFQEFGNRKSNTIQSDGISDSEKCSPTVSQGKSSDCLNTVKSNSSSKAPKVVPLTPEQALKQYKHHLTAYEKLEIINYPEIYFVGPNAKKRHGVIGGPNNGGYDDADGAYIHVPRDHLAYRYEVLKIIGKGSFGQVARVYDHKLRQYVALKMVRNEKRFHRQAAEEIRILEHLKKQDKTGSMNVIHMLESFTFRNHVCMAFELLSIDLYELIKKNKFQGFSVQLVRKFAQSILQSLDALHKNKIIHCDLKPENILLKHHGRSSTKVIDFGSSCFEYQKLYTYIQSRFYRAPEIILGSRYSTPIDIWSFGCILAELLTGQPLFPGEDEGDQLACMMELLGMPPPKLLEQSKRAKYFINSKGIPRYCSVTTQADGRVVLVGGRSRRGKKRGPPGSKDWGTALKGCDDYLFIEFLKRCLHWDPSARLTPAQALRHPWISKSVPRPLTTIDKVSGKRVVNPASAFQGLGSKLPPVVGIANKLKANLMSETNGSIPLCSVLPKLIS
Put plainly: Inhibition of DYRK3 (unknown origin) assessed as residual enzyme activity at 10 uM.

For test [17], the target named is Serine/threonine-protein kinase pim-1 (Homo sapiens) (UniProt P11309). Kind of test: Inhibition of PIM1 (unknown origin) assessed as residual enzyme activity at 10 uM.
The target in test [18] is Serine/threonine-protein kinase pim-3 (Homo sapiens) (UniProt Q86V86). Kind of test: Inhibition of PIM3 (unknown origin) assessed as residual enzyme activity at 10 uM.
Test [19] has as its target Homeodomain-interacting protein kinase 2 (Homo sapiens) (UniProt Q9H2X6). Kind of test: Inhibition of HIPK2 (unknown origin) assessed as residual enzyme activity at 10 uM.
Test [20] addresses Insulin-like growth factor 1 receptor (Homo sapiens) (UniProt P08069). Put plainly: Inhibition of IGF-1R (unknown origin) assessed as residual enzyme activity at 10 uM.
Test [21] is described as follows: Selectivity ratio, ratio of IC50 for human GSK3 to IC50 Trypanosoma brucei GSK3.
In test [22] the target is Misshapen-like kinase 1 (Homo sapiens) (UniProt Q8N4C8). Kind of test: Inhibition of MINK1 (unknown origin) assessed as residual enzyme activity at 10 uM.

Each structure is given as a SMILES string. Where only a bound is given, the exact number is not on record here.

Chain of Glycogen synthase kinase-3 beta (Homo sapiens) (P49841 whole entry, looked up): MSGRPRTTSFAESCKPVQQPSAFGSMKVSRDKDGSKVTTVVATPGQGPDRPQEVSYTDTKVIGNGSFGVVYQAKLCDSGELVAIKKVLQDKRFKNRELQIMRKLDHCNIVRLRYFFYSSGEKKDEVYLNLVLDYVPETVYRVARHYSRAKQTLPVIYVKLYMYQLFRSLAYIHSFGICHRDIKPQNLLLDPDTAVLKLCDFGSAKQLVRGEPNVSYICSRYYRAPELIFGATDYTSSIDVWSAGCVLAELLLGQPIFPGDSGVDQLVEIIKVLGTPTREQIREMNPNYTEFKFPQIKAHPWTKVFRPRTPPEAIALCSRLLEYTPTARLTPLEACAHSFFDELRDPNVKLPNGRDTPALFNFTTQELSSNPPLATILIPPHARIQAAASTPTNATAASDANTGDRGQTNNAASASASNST
Chain of Serine/threonine-protein kinase pim-1 (Homo sapiens) (P11309 whole entry, looked up): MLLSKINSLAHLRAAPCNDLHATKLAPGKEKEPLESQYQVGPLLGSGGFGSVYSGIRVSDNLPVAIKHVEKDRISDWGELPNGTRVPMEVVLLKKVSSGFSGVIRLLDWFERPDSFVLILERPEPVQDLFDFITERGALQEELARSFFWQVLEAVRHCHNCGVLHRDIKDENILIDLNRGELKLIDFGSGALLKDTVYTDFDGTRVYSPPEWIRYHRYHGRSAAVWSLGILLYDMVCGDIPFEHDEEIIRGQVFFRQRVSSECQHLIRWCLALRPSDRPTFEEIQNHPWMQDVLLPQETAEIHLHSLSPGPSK
Chain of MAP kinase-activated protein kinase 2 (Homo sapiens) (P49137 whole entry, looked up): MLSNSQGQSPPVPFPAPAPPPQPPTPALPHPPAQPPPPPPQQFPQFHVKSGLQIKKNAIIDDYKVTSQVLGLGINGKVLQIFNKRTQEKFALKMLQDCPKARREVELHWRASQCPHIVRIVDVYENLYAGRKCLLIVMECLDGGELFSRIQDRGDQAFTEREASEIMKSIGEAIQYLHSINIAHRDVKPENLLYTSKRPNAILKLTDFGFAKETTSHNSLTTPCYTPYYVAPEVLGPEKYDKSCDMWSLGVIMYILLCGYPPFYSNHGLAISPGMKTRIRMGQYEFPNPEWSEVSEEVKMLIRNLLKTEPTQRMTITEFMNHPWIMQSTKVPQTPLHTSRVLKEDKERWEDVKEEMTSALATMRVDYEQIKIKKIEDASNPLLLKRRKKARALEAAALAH
Chain of Insulin-like growth factor 1 receptor (Homo sapiens) (P08069 31-736 limits assumed): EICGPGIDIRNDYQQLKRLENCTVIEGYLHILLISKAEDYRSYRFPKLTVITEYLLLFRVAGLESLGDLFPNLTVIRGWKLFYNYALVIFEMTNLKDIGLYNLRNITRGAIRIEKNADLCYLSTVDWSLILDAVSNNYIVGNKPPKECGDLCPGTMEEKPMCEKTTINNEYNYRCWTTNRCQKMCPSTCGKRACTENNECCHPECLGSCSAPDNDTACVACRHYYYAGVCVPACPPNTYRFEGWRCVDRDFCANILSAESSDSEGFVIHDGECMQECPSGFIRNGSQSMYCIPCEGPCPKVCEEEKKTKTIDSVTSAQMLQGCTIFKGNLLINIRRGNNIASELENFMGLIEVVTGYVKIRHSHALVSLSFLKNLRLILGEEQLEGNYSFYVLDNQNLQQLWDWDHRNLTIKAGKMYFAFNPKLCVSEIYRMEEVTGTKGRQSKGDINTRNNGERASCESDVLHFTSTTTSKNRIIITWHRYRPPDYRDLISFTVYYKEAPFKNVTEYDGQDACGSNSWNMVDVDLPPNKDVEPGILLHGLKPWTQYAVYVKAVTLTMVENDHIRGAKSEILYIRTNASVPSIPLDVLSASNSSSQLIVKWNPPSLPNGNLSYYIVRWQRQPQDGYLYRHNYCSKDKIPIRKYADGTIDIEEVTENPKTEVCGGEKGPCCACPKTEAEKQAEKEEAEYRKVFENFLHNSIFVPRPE
Chain of Insulin-like growth factor 1 receptor (Homo sapiens) (P08069 741-1367 limits assumed): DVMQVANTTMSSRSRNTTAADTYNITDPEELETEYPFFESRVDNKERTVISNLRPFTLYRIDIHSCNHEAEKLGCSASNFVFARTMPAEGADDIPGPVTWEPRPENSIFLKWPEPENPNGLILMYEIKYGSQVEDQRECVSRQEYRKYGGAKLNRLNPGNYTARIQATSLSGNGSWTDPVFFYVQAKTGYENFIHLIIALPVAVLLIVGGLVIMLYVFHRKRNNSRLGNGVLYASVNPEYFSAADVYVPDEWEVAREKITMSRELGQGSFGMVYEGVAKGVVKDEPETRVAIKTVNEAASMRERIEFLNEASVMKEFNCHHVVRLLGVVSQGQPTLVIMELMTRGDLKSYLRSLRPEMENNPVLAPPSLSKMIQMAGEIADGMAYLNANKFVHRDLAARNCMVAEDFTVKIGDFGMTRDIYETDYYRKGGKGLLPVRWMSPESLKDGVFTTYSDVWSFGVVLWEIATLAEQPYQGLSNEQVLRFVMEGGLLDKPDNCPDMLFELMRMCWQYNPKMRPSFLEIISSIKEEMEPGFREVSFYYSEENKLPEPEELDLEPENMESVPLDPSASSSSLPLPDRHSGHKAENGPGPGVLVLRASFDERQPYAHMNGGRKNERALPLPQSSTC
Chain of Homeodomain-interacting protein kinase 2 (Homo sapiens) (Q9H2X6 whole entry, looked up): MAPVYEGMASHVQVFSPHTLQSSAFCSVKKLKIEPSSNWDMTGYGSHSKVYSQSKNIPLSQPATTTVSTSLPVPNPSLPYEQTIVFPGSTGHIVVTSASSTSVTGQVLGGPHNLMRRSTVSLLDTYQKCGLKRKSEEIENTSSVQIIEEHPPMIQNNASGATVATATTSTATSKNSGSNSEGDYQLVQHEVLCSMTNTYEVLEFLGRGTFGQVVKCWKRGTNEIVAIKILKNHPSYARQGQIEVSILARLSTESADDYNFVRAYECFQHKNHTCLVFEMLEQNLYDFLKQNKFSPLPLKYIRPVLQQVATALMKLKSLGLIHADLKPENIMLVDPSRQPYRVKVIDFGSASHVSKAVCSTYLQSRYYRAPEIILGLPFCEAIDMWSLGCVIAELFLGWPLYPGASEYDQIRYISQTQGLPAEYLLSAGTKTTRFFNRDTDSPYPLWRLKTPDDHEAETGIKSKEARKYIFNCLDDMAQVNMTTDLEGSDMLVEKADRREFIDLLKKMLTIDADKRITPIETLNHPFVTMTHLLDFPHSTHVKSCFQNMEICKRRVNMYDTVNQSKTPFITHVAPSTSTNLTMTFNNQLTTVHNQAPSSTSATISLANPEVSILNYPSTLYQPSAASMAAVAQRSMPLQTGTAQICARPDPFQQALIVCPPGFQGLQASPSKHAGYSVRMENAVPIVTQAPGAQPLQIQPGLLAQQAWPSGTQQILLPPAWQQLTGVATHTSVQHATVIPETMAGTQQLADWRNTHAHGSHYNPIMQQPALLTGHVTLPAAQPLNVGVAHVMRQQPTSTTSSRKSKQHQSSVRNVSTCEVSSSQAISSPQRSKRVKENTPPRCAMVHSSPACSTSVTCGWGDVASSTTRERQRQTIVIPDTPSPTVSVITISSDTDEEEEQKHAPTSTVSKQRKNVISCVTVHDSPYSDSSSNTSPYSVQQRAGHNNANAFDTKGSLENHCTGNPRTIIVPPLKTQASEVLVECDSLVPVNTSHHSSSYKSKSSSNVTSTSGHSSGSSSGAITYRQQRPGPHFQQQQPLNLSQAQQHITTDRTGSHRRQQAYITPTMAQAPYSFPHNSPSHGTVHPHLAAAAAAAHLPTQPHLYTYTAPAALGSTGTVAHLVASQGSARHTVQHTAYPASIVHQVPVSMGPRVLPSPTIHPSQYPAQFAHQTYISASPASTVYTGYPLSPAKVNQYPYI
Chain of Mitogen-activated protein kinase 9 (Homo sapiens) (P45984 whole entry, looked up): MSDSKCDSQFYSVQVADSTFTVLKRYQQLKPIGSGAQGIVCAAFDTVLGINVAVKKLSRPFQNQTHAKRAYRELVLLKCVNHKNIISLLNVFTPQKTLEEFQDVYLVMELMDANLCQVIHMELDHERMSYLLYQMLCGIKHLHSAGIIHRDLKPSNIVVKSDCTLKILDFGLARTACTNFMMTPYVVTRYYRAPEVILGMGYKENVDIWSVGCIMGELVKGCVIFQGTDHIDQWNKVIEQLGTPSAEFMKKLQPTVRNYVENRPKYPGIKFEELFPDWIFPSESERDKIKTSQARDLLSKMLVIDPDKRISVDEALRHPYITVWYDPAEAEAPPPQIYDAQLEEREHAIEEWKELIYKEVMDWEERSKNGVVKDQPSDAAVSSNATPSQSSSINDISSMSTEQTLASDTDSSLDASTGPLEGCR
Chain of Dual specificity mitogen-activated protein kinase kinase 1 (Homo sapiens) (Q02750 whole entry): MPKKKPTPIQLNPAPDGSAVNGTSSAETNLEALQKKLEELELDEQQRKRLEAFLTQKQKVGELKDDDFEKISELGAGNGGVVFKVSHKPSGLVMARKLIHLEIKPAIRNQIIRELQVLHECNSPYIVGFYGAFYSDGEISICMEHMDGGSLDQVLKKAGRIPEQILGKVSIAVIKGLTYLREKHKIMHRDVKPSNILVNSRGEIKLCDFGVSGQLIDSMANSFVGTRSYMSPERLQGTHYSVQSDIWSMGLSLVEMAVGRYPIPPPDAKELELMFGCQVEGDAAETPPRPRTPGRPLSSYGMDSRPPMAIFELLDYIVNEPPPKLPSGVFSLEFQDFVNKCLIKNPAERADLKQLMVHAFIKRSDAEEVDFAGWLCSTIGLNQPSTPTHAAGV
Chain of Mitogen-activated protein kinase 8 (Homo sapiens) (P45983 whole entry): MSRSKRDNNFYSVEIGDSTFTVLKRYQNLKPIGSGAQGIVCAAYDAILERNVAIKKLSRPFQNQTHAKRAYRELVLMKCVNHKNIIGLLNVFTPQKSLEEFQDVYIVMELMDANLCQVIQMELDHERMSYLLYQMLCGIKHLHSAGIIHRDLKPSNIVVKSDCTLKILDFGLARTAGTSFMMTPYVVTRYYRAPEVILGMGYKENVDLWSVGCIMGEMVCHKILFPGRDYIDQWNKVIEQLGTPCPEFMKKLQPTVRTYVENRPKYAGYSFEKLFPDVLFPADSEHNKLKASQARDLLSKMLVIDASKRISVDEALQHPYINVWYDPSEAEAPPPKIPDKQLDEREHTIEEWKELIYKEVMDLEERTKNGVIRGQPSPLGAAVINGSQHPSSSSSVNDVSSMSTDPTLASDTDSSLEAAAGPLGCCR

The term IC50 denotes the concentration that inhibits the measured activity by half. A lower IC50 goes with higher potency. As a reminder, the EC50 is the concentration at which the effect is half-maximal. For the molecule `CO[C@H]1CC[C@H](NC(=O)c2n[nH]cc2NC(=O)c2ccc(-c3ccccc3)o2)CC1`, the IC50 in test [1] is 7 nM; in [2], less than 5 nM; against CDK2/Cyclin A2 it was 10 nM. Also, the Ratio IC50 in [3] was 1.4. Moreover, the 50% effective concentration (EC50) in test [4] came to 300 nM; in the test with MRC5, 0.1 µM. The Activity was found to be 17% in test [5]; 2% in test [6]; 8% in [7]; 15% in [8]; 7% in test [9]; 90% in test [10]. Also, the Activity came to 0% in test [11]; 1% in test [12]; 13% in [13]; 1% in test [14]; 1% in test [15]; 2% in [16]. In addition, the Activity in test [17] was 13%; in test [18], 1%; in test [19], 4%; in test [20], 15%.
Take `COc1cccc(OC)c1C(=O)Nc1c[nH]nc1C(=O)N[C@H]1CC[C@H](OC)CC1`: the IC50 was 2 nM in test [1], less than 5 nM in test [2] and 190 nM against CDK2/Cyclin A2. Moreover, the Ratio IC50 in test [21] was less than 2.5; in [3] it was 95. Moreover, the half-maximal effective concentration (EC50) in [4] was 500 nM; in the test with MRC5, 31 µM. Also, the Activity in [5] turned out to be 83%; in test [6], 51%; in [7], 77%; in test [8], 82%; in test [9], 27%; in test [10] it was 33%. For the same molecule, the Activity was 0% in [11]; 9% in [12]; 100% in test [13]; 84% in test [14]; 63% in test [15]; 100% in test [16]. Besides, the Activity in [17] amounted to 100%; in test [18] it was 94%; in test [19] it was 100%; in test [20], 100%.
For the molecule `CO[C@H]1CC[C@H](NC(=O)c2n[nH]cc2NC(=O)c2ccccc2)CC1`, the figures for the IC50 (in test [1]; in test [2]; at CDK2/Cyclin A2) were 24 nM, less than 5 nM and 38 nM, respectively. Besides, the figures for the EC50 (in test [4]; in the test with MRC5) were 1300 nM and 0.8 µM, respectively. Moreover, the Activity was determined as 54% in test [5]; 18% in [6]; 31% in [7]; 51% in [8]; 14% in test [9]; 92% in test [10]. The Activity in [11] was found to be 33%; in [12], 1%; in [13], 32%; in test [14] it was 6%; in [15], 3%; in test [16], 24%. In addition, the Activity in [17] came out at 46%; in [18] it was 19%; in [19], 14%; in [20] it was 96%.
For `COc1cccc(OC)c1C(=O)Nc1c[nH]nc1C(=O)NCc1ccccc1`, the IC50 in test [1] was 1 nM; in test [2], 330 nM; at CDK2/Cyclin A2, more than 10000 nM. Moreover, the Ratio IC50 in test [21] was 330; in test [3], more than 10000. Moreover, the EC50 was 5900 nM in [4] and 50 µM with MRC5. Further, the Activity was found to be 76% in [5]; 92% in test [6]; 71% in test [7]; 63% in test [8]; 47% in test [9]; 13% in [10]. Besides, the Activity turned out to be 10% in test [11]; 38% in test [12]; 96% in [13]; 79% in test [14]; 28% in test [15]; 80% in [16]. The Activity in [17] came out at 92%; in [18], 96%; in test [19], 93%; in test [20], 79%; in test [22], 18%.
